The source of these data is ChEMBL document CHEMBL1134668, “Hydrazinonaphthalene and azonaphthalene thrombopoietin mimics are nonpeptidyl promoters of megakaryocytopoiesis” (J Med Chem, 2001).

The target in assay [1] is T1, Thrombopoietin receptor (Homo sapiens) (UniProt P40238).
T1 sequence (whole entry): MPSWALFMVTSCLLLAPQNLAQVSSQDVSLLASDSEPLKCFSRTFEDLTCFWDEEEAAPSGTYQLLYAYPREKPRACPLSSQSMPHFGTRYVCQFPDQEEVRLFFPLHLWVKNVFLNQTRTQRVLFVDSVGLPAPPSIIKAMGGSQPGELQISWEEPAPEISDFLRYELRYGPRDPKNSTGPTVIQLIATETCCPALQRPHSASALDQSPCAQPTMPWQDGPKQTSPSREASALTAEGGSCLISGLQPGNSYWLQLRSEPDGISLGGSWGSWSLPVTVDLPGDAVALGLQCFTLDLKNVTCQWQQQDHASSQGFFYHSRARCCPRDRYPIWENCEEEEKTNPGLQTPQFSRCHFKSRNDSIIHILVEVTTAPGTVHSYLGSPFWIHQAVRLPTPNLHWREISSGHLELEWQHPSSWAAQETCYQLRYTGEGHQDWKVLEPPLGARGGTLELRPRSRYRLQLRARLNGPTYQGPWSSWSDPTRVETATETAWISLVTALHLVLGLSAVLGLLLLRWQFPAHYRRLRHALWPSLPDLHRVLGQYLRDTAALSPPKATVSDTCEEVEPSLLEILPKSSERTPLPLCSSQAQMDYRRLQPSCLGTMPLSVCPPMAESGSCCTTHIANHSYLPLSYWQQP
The experiment in a line: Thrombopoietin luciferase activity in BAF-3 cells. In kind it is cell-based. The settings on record: BaF3.

Assay [2] in a line: Compound tested for CD34+ cell differentiation activity (%TPO) using CD34+ differentiation assay. The class given is functional, Homo sapiens. In a few lines:
(§1)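 Human bone marrow CD34+ cells from light density marrow cells (2 × 10^6 cells/mL) in IMDM with 20% v/v FCS and rhSCF 100 ng/mL, cultured with sample or TPO (maximal 100 ng/mL) for 10 days at 5% CO2 and 4% O2. Stained with FITC-anti-CD41 and FITC-anti-IgG1 isotype control, formaldehyde-fixed, flow cytometry; %CD41 = CD41 positive minus isotype positive.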

The nature of assay [3]: Effective concentration (EC50) required to inhibit CD34 cell differentiation. In kind it is functional. The settings on record: Homo sapiens. Put shortly:
as §1

A further assay addresses T2, Thrombopoietin receptor (Homo sapiens, UniProt P40238).
T2 sequence (P40238 whole entry): T1 sequence (whole entry)
The experiment in a line: Effective concentration for thrombopoietin luciferase activity was determined in BAF-3 cells. In kind it is cell-based, BaF3.

Assay [4] in a line: Compound tested for UT7/TPO cell proliferation activity (%TPO) using proliferation assay. The class given is functional, Homo sapiens. Put shortly:
(§2)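 UT7/TPO cells kept in IMDM/10% FBS/glutamine plus rhTPO, starved overnight without TPO. Cells (0.2 × 10^6/mL) in starving medium incubated with compounds (0.32% DMSO final) or rhTPO, 37 °C, 5% CO2, 72 h. Pellet DNA content read by BrdU kit. Mean value over control as % of maximal-TPO response, duplicates, plotted vs concentration for EC50.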

The nature of assay [5]: Effective concentration required to inhibit UT7/TPO cell proliferation was determined. The class given is functional, cell-based. The conditions noted are these: Homo sapiens. In a few lines:
as §2

With `Cc1[nH]n(-c2cccc(C(F)(F)F)c2)c(=O)c1/N=N/c1c(O)cc(S(=O)(=O)O)c2ccccc12`, the Efficacy in assay [1] was 62%; in assay [2] it was 95%. The figures for the EC50 (in assay [3]; at Thrombopoietin receptor) were 100 nM and 40 nM, respectively.

On to `Cc1ccc(-n2[nH]c(C)c(/N=N/c3c(O)cc(S(=O)(=O)O)c4ccccc34)c2=O)cc1C`, for which the Efficacy was 100% in assay [1], 90% in assay [4] and 100% in assay [2]. Besides, the values for the 50% effective concentration (EC50) (in assay [3]; on Thrombopoietin receptor) were 200 nM and 40 nM, respectively.

Regarding `Cc1[nH]n(-c2ccc(I)cc2)c(=O)c1/N=N/c1c(O)cc(S(=O)(=O)O)c2ccccc12`, the Efficacy in assay [1] is 81%; in assay [4] it was 100%; in assay [2] it was 60%. The EC50 – broadly, the concentration at which the effect is half-maximal – on Thrombopoietin receptor worked out at 300 nM.

For `Cc1[nH]n(-c2ccc(C(C)(C)C)cc2)c(=O)c1/N=N/c1c(O)cc(S(=O)(=O)O)c2ccccc12`, the Efficacy in assay [1] amounted to 86%. In addition, the TPO in assay [4] and in assay [2] was 100% in each case. Further, the EC50 was found to be 30 nM in assay [3] and 20 nM on Thrombopoietin receptor.

For the molecule `Cc1ccc(-n2[nH]c(C)c(/N=N/c3c(O)cc(S(=O)(=O)O)c4ccccc34)c2=O)cc1`, the Efficacy in assay [1] was found to be 53%; in assay [4], 90%. For the same molecule, the midpoint of the response on Thrombopoietin receptor, the EC50, lay at 2000 nM.

With `Cc1[nH]n(-c2cccc(Cl)c2)c(=O)c1/N=N/c1c(O)cc(S(=O)(=O)O)c2ccccc12`, the Efficacy in assay [1] was 34%; in assay [4], 45%. Moreover, the EC50 worked out at 500 nM in assay [5] and 2000 nM on Thrombopoietin receptor.

For `Cc1[nH]n(-c2ccc(Cl)c(Cl)c2)c(=O)c1/N=N/c1c(O)cc(S(=O)(=O)O)c2ccccc12`, the Efficacy in assay [1] was 67%; in assay [4], 70%. For the same molecule, the 50% effective concentration (EC50) on Thrombopoietin receptor turned out to be 200 nM.
